Measured values taken from ChEMBL document CHEMBL1138890, “Development of N-2,4-pyrimidine-N-phenyl-N'-alkyl ureas as orally active inhibitors of tumor necrosis factor alpha (TNF-alpha) synthesis. Part 2” (Bioorg Med Chem Lett, 2006).
Converted amounts (≈) assume the structure as drawn.

Key:
THP-1 [1] = assay: Inhibition of LPS-stimulated TNFalpha production in human THP1 cells; type: functional, cell-based
[2] = Solubility in Sprague-Dawley rat; type: ADME, organism-based
[3] = Metabolism measured as percent loss of compound in Sprague-Dawley rat hepatocytes after 4 hrs; type: ADME, cell-based, Hepatocyte; conditions: read-out: Activity
Summary of the method: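 Compound incubated with plated Sprague–Dawley rat hepatocytes for 4 h. Metabolism expressed as percent loss of parent compound.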

[4] = Bioavailability in Sprague-Dawley rat; type: ADME, organism-based; conditions: in vivo
Rattus norvegicus = assay: Reduction in severity of cartilage damage in Sprague-Dawley rat at 25 mg/kg; type: functional; set-up: scale not given: the % may be the effect or the level left
Summary of the method: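 Osteoarthritis was induced in male Sprague–Dawley rats (200–225 g) under anesthesia by injecting 20 µL of 10 mg/mL monosodium iodoacetate into the patellar ligament region of the left knee, flexed 90°. Groups of 15 were dosed BID (about every 12 h) for 7 days with 25 mg/kg compound or vehicle (2.5 mL/kg). On day 22 the left joint was fixed in 10% formalin for 24–48 h and the tibial cartilage surface imaged. Damage severity was compared with vehicle (P < 0.05).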

[5] = Half life in Sprague-Dawley rat; type: ADME, organism-based; conditions: in vivo
THP-1 [6] = assay: Inhibition of LPS-stimulated TNFalpha production in human THP1 cells at 10 uM; type: functional
[7] = Bioavailability in po dosed Sprague-Dawley rat; type: ADME, organism-based; conditions: in vivo

| SMILES | IC50 (THP-1 [1]) [nM] | further results |
| --- | --- | --- |
| COC[C@H](C)Nc1nccc(N(C(=O)NCc2ccc(Cl)c(Cl)c2)c2ccc(OC)cc2)n1 | 2070 |  |
| C[C@H](Nc1nccc(N(C(=O)NCc2ccccc2Cl)c2ccc(F)cc2)n1)C(C)(C)O | 14 |  |
| CC(C)Nc1nccc(N(C(=O)NCCN2CCN(C(=O)OC(C)(C)C)CC2)c2ccc(F)cc2)n1 | 277 |  |
| CNc1nccc(N(C(=O)NCc2ccccc2Cl)c2ccc(OC)cc2)n1 |  | inhibition at 10 µM (THP-1 [6]): 3% |
| COC[C@H](C)Nc1nccc(N(C(=O)NCc2ccccc2Cl)c2ccc(OC)cc2)n1 | 148 |  |
| O=C(NCc1ccccc1Cl)N(c1ccc(F)cc1)c1ccnc(Nc2c(F)cccc2F)n1 |  | inhibition at 10 µM (THP-1 [6]): 25% |
| CN(C)c1nccc(N(C(=O)NCc2ccccc2Cl)c2ccc(F)cc2)n1 |  | inhibition at 10 µM (THP-1 [6]): 35% |
| CC(C)Nc1nccc(N(C(=O)NCc2ccccn2)c2ccc(F)cc2)n1 | 30 |  |
| CC(C)Nc1nccc(N(C(=O)NCc2ccncc2)c2ccc(F)cc2)n1 | 4 |  |
| CC(C)Nc1nccc(N(C(=O)NCC2CCN(C(=O)OC(C)(C)C)CC2)c2ccc(F)cc2)n1 | 1160 |  |
| CCNC(=O)N(c1ccc(OC)cc1)c1ccnc(N[C@@H](C)C(C)(C)O)n1 | 28 | solubility [2]: 240 µg/mL (≈ 643 µM); bioavailability [7]: 15%; metabolised at 4 h [3]: 32%; Activity (Rattus norvegicus): 24% |
| CC(C)NC(=O)N(c1ccc(F)cc1)c1ccnc(NC(C)C)n1 | 74 |  |
| COc1ccc(N(C(=O)NCc2ccccc2Cl)c2ccnc(N[C@@H](C)C(C)(C)O)n2)cc1 | 9 | solubility [2]: < 10 µg/mL; metabolised at 4 h [3]: 32%; bioavailability [4]: 1.9%; half-life [5]: 1.9 h |
| CCOc1ccc(N(C(=O)NCc2ccccc2Cl)c2ccnc(N[C@@H](C)COC)n2)cc1 | 56 |  |

Further compounds by falling IC50 (THP-1 [1]), results first:

| IC50 (THP-1 [1]) [nM] | SMILES | further results |
| --- | --- | --- |
| 819 | CCNC(=O)N(c1ccc(OC)cc1)c1ccnc(N[C@@H](C)COC)n1 |  |
| 611 | COC[C@H](C)Nc1nccc(N(C(=O)NCc2ccc(Cl)cc2Cl)c2ccc(OC)cc2)n1 |  |
| 467 | COC[C@H](C)Nc1nccc(N(C(=O)NC2CCCCC2)c2ccc(OC)cc2)n1 |  |
| 324 | CCCCNC(=O)N(c1ccc(OC)cc1)c1ccnc(N[C@@H](C)COC)n1 |  |
| 276 | CCNC(=O)N(c1ccc(OCC)cc1)c1ccnc(N[C@@H](C)COC)n1 |  |
| 236 | COC[C@H](C)Nc1nccc(N(C(=O)NCc2ccccc2Cl)c2ccc(F)cc2)n1 |  |
| 119 | CC(C)Nc1nccc(N(C(=O)NCCN2CCNCC2)c2ccc(F)cc2)n1 |  |
| 86 | CCNC(=O)N(c1ccc(F)cc1)c1ccnc(NC2CCOCC2)n1 | solubility [2]: 25 µg/mL (≈ 69.6 µM); metabolised at 4 h [3]: 16%; bioavailability [4]: 13.2%; Activity (Rattus norvegicus): 16%; half-life [5]: 0.46 h |
| 80 | CCNC(=O)N(c1ccc(OC)cc1)c1ccnc(NC(C)C)n1 |  |
| 37 | COc1ccc(N(C(=O)NCc2ccccc2C)c2ccnc(N[C@@H](C)C(C)(C)O)n2)cc1 |  |
| 16 | O=C(NCc1ccccc1Cl)N(c1ccc(F)cc1)c1ccnc(NC2CCOCC2)n1 |  |
| 16 | CC(C)Nc1nccc(N(C(=O)NCC2CCNCC2)c2ccc(F)cc2)n1 |  |
| 16 | COc1ccc(N(C(=O)NCc2ccccc2Cl)c2ccnc(NC(C)C)n2)cc1 |  |
| 15 | COc1ccc(N(C(=O)NCc2ccccc2OC)c2ccnc(N[C@@H](C)C(C)(C)O)n2)cc1 |  |
